# Assay outcomes as filed in PubChem BioAssay.
# Jurkat NFkB inh = inhibitors of induced NF-kB luciferase reporter, primary screen, TCR NF-kB activation inhibitor project, cell-based, luminescence, uHTS; Jurkat, PMA/ionomycin-induced NF-kB luciferase reporter; AID 435003, 2010; hit rate 0.53% among 330,000; inhibition, % at 4 µM; in the data active means inhibition above about 50%
# Gli-Sufu block = Gli-Sufu pathway antagonists, primary screen, luciferase luminescence, Sufu-KO-LIGHT cells, uHTS; AID 588413, 2011; hit rate 0.74% among 340,000; Sufu-KO-LIGHT fibroblasts, Gli luciferase reporter luminescence; inhibition, % at 5 µM;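 active means inhibition above about 55%, limit read from the data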
# 697 NFkB inh = inhibitors of PMA/ionomycin-induced NF-kB reporter, 697 cells, primary screen, B-cell NF-kB inhibitor project, cell-based, luminescence, uHTS. 697 B-cell NF-kB luciferase reporter, 16 h. AID 435022, 2010. inhibition, % at 4 µM. hit rate 0.33% among 330,000; in the data active means inhibition above about 35%
# NR2E3 ag-1 = inhibitors of NR2E3-RetCOR corepressor binding, primary screen, NR2E3 agonist project, biochemical, TR-FRET, GST-NR2E3, biotin-RetCOR; Photoreceptor-specific nuclear receptor (Homo sapiens), Q9Y5X4; 1536-well; inhibition of corepressor binding, % at 4.78 µM; hit rate 0.12% among 320,000;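 active means percent inhibition above the cutoff of mean plus 3 SD of all tested compounds, set per screening campaign, cut at about 20% in these data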
# Target sequence (Q9Y5X4 whole entry, looked up): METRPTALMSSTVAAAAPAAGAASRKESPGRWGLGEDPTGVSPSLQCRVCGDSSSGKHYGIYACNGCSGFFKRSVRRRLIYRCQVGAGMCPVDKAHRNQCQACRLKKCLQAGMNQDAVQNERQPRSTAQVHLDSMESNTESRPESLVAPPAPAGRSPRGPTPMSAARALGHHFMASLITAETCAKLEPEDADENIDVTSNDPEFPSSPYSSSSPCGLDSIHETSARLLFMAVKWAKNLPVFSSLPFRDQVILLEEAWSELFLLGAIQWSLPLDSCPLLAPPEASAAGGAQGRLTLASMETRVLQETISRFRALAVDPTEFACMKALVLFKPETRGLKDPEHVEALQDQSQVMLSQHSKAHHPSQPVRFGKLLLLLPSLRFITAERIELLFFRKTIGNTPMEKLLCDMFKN
#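 system = GST-tagged NR2E3 plus biotinylated RetCOR corepressor | input = 1.35 nM GST-NR2E3 | also added = 7 nM biotin-RetCOR | schedule = 5 h incubation at 4 °C | measured by = TR-FRET with europium anti-GST and streptavidin-D2, 340 nm excitation | read-out = percent loss of FRET ratio relative to control wells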
# NR2E3 ag-2 = NR2E3 agonists in two-hybrid cells, primary screen, cell-based, luminescence, CHO-S, Gal4-NCOR/VP16-NR2E3. Photoreceptor-specific nuclear receptor (Homo sapiens), Q9Y5X4. luciferase. inhibition of corepressor binding, % at 3.98 µM. hit rate 0.35% among 360,000;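 active means inhibition above the mean of all tested compounds plus 3 SD, cut at about 70% in these data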;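 further: higher means lower luciferase signal from less NR2E3 corepressor binding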
# GalR3 antagonist = GalR3 antagonists in HEK293 cells, primary screen, cell-based, fluorescence readout. Galanin receptor type 3 (Homo sapiens), O60755. HEK293 GalR3-CNG cAMP membrane potential fluorescence; galR3 body fused to GalR1 C-terminus. inhibition, % at 3 µM. hit rate 0.44% among 360,000. AID 651719, 2012;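 active means inhibition above the screen-wide average plus 3 SD, cut at about 13% in these data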;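 further: forskolin and galanin both at EC90 stimulate the cells; cAMP rise reported by CNG channel membrane potential dye signal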
# Gli antag conf = Gli-SUFU pathway antagonists, confirmation, single concentration, luciferase luminescence, Sufu-KO-LIGHT cells | Gli luciferase reporter | inhibition, % at 5 µM | hit rate 40% among 2,500 | shares compounds with Gli-Sufu block;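 active means mean inhibition at 5 µM reaching about 45%, limit read from the data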
# Gli cytotox = cytotoxicity in Sufu-KO-LIGHT cells, confirmation, cytotoxicity control for Gli-SUFU antagonist project, cell-based, ATP luminescence, single concentration; shares compounds with Gli-Sufu block; cytotoxicity, % at 5 µM; hit rate 32% among 2,500; AID 651994, 2013;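 active means mean cytotoxicity at 5 µM above about 25%, limit read from the data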;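 further: cells exposed to compound overnight for roughly 16 to 18 hours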
# Wnt3a cs = Wnt3a reporter signal inhibition, confirmation, counter-screen for Gli-SUFU antagonist project, Wnt-LIGHT cells, luminescence, single concentration; Wnt3a-driven luciferase reporter; hit rate 20% among 2,500; shares compounds with Gli-Sufu block; AID 651995, 2013; inhibition, % at 6.25 µM;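 active means mean inhibition above about 25%, limit read from the data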
# A number is an active result; 0 = inactive; - = not tested or not shown. A selection: hits, their analogues and other compounds. The true share with any hit is near 1.8%.
SMILES,Jurkat NFkB inh,Gli-Sufu block,697 NFkB inh,NR2E3 ag-1,NR2E3 ag-2,GalR3 antagonist,Gli antag conf,Gli cytotox,Wnt3a cs
CCCNC(=O)N1CCN(C(c2ccccc2)c2ccccc2)CC1,0,0,0,0,0,0,-,-,-
CN1/C(=C\C(=S)NC(=O)c2ccc([N+](=O)[O-])cc2)C(C)(C)c2ccccc21,0,61.8,0,0,0,0,0,0,25.8
Cc1cc(C)c2cc(CN(CC3CCCO3)C(=S)NCc3ccco3)c(=O)[nH]c2c1 (stereo not drawn),0,0,0,0,0,0,-,-,-
COC(CNC(=O)C(=O)Nc1cc2c3c(c1)CCN3C(=O)CC2)OC,0,98,0,0,0,0,0,0,0
O=C(NCc1ccc(F)c(F)c1)c1cccc2c(-c3cccnc3)coc12,-,-,-,-,0,0,-,-,-
O=C(COc1ccc2c(-c3ccccc3)cc(=O)oc2c1)NCc1ccccn1,0,0,0,0,0,0,-,-,-
C#CCNC(=O)C[C@H]1C[C@@]2(C(=O)OC)C(=C[C@H](COCc3ccccc3)O[C@@H]2C)N(CCC2=CCCCC2)C1=O,-,-,-,-,-,0,-,-,-
CC(=O)NS(=O)(=O)c1ccc(NC(=O)c2ccccn2)cc1,0,0,0,0,0,0,-,-,-
CCOc1ncccc1C(=O)N1CCN(c2cc(Cl)ccc2C)CC1,0,0,0,0,0,0,0,53.6,0
CC(=O)c1c(C)oc2ccc(N(C(C)=O)S(=O)(=O)c3ccc(F)cc3C)cc12,0,0,0,0,0,0,-,-,-
COc1ccc(NC(=O)CSCC(=O)N2c3ccccc3CCc3ccccc32)cc1,0,66,0,0,0,0,0,0,0
O=C(NCc1ccncc1)c1ccc(Oc2ccccc2)cc1,0,0,0,0,0,0,-,-,-
NC(=O)c1c(N)[nH]c(C(=O)c2ccccc2)c1-c1ccc(Cl)cc1Cl,-,-,-,-,-,0,-,-,-
COc1ccc(-c2cc(NC(C)=O)c3ncc(-c4ccc(OC)c(OC)c4)n3c2)cc1OC,-,-,-,-,0,0,-,-,-
O=C(NCC1CCN(C(=O)C(=O)c2cc3ccccc3o2)CC1)c1ccc2c(c1)OCCCO2,-,-,-,-,-,0,-,-,-
Cc1cnc(C(=O)N2CCN(S(=O)(=O)c3cccc(Br)c3)CC2)cn1,0,0,0,-,0,0,-,-,-
COc1ccc(C(CNC(=O)CCNS(=O)(=O)c2ccccc2C(F)(F)F)N2CCOCC2)cc1 (stereo not drawn),-,0,-,-,0,0,-,-,-
COc1cc(C2CC(=O)Oc3cc4c(cc32)OCO4)cc(OC)c1OC (stereo not drawn),-,0,0,-,0,0,-,-,-
Cc1c(C(=O)N2c3ccccc3Sc3ccccc32)cccc1[N+](=O)[O-],0,96.1,0,0,0,0,0,0,0
COc1ccc(-c2ccc3c(n2)CCCN3S(=O)(=O)c2ccccc2)cc1,-,-,-,-,-,0,-,-,-
Cc1ccc2c(c1)N(CCC(=O)NCc1ccccn1)C(=O)CO2,0,0,0,0,0,0,0,0,0
COc1ccc(CNC(=O)C(=O)NCC2OCCCN2S(=O)(=O)c2cccs2)cc1 (stereo not drawn),0,0,0,0,0,0,-,-,-
Fc1ccc(-c2nnc(-c3ccc(Cl)cc3Cl)o2)cc1,0,-,0,0,0,0,-,-,-
Cc1ccc(S(=O)(=O)N(CC(=O)NCCSc2ccccn2)c2cc(C)cc(C)c2)cc1,0,0,0,0,0,0,0,0,0
C#CCN1CC(COc2ccccc2)Oc2cccc(Oc3ccc(C(C)C)cc3)c2S1(=O)=O (stereo not drawn),-,-,-,-,-,0,-,-,-
